ChEMBL document CHEMBL4725468, “Identification of 3,5-Dimethylisoxazole Derivatives as BRD4 Inhibitors for the Treatment of Colorectal Cancer” (ACS Med Chem Lett, 2020)
Active and inactive are the calls of the source. No cut-off for these calls is given here.

Legend:
[1] = molecular target: Bromodomain-containing protein 4 (Homo sapiens, UniProt O60885); experiment: Inhibition of BRD4 bromodomain1 (unknown origin) using peptide histone H4 (SGRGACKGGACKGLGAC-KGGAACKRHGSGSK-biotin) as substrate incubated for 15 mins followed by substrate addition measured after 1 hr by alphascreen assay
BXPC-3 = experiment: Antiproliferation activity against human BxPC3 cells assessed as reduction in cell viability at 2.5 uM incubated for 48 hrs by MTT assay relative to control; format: functional
Outline: (§1)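 Single-concentration screen at 2.5 μM against BxPc3 and Mia-capa2 pancreatic cancer cells. Read-out is percent growth inhibition.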

MIA PaCa-2 = experiment: Antiproliferation activity against human MIAPaCa2 cells assessed as reduction in cell viability at 2.5 uM incubated for 48 hrs by MTT assay relative to control; format: functional; outline: as §1
HCT-116 [2] = experiment: Antiproliferation activity against human HCT116 cells assessed as reduction in cell viability at 2 uM incubated for 48 hrs by MTT assay relative to control; format: functional
Outline: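 HCT116 colon cancer cells screened at a single 2.0 μM concentration. Read-out is percent growth inhibition.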

HCT-116 [3] = experiment: Antiproliferation activity against human HCT116 cells assessed as reduction in cell viability incubated for 48 hrs by MTT assay; format: functional, cell-based; conditions: HCT-116, 48 h
Outline: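 HCT116 cells treated across a concentration gradient. IC50 was taken from dose–response curves, reported as mean ± SD of at least three independent experiments.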

HCT-116 [4] = experiment: Induction of cell cycle arrest in human HCT116 cells assessed as accumulation at G0/G1 phase at 0.16 uM incubated for 48 hrs by flow cytometry; format: functional, cell-based
Outline: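 HCT116 cells exposed to 0.16 μM for 48 h. Cell cycle phase distribution was measured, including the G0/G1 fraction.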

HCT-116 [5] = experiment: Antiproliferation activity against human HCT116 cells assessed as reduction in cell viability for 12 days by crystal violet staining based plate clone-forming analysis; format: functional; conditions: dose microM 0.008-0.165, time 12.0 day
Outline: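 Plate colony-formation assay in HCT116 cells with 12 days of compound exposure at several concentrations.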

HCT-116 [6] = experiment: Induction of apoptosis in human HCT116 cells assessed as downregulation of c-myc protein expression at 1 uM incubated for 48 hrs by western blot analysis; format: functional, cell-based
Outline: (§2)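 HCT116 cells treated at 1 μM for 48 h. Bcl-2, HEXIM1, BRD4 and c-Myc protein levels were measured by western blot.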

HCT-116 [7] = experiment: Induction of apoptosis in human HCT116 cells assessed as decrease in Bcl2 protein expression level at 1 uM incubated for 48 hrs by western blot analysis; format: functional, cell-based; outline: as §2
HCT-116 [8] = experiment: Induction of apoptosis in human HCT116 cells assessed as upregulation of HEXIM1 protein expression at 1 uM incubated for 48 hrs by western blot analysis; format: functional, cell-based; outline: as §2
HCT-116 [9] = experiment: Induction of apoptosis in human HCT116 cells assessed as upregulation of BRD4 expression at 1 uM incubated for 48 hrs by western blot analysis; format: functional, cell-based; outline: as §2
HCT-116 [10] = experiment: Induction of apoptosis in human HCT116 cells assessed as activation of downstream effector Caspase 3 at 1 uM incubated for 48 hrs by western blot analysis; format: functional, cell-based
CT26 [11] = experiment: Antitumor activity against […] xenografted in C57BL/6 mouse assessed as tumor suppression at 10 mg/kg, iv administered for 14 days and measured every two days relative to control; format: functional; conditions: C57BL/6, CT26, iv, 336 h, time 14 day, read-out: GI
CT26 [12] = experiment: Antitumor activity against […] xenografted in C57BL/6 mouse assessed as tumor suppression at 13.6 mg/kg, iv administered for 14 days and measured every two days relative to control; format: functional; conditions: C57BL/6, CT26, iv, 336 h, time 14 day, read-out: GI
CT26 [13] = experiment: Anticancer activity against […] xenografted in C57BL/6 mouse assessed as cell morphological changes measured at 20 mg/kg, iv administered for 14 days by hematoxylin staining based immunohistochemical analysis; format: functional, organism-based; conditions: time 14.0 day
CT26 [14] = experiment: Antitumor activity against […] xenografted in C57BL/6 mouse assessed as tumor suppression at 5 mg/kg, iv administered for 14 days and measured every two days relative to control; format: functional; conditions: C57BL/6, CT26, iv, 336 h, time 14 day, read-out: GI
[15] = Toxicity in C57BL/6 mouse xenografted with mouse CT26 cells assessed as body weight at 20 mg/kg, ip administered for 14 days and measured every two days; conditions: in vivo, 336 h
CT26 [16] = experiment: Antitumor activity against mouse CT26 cells xenografted in C57BL/6 mouse assessed as tumor suppression at 20 mg/kg, ip administered for 14 days and measured every two days relative to control; conditions: C57BL/6, CT26, ip, 336 h, read-out: GI
CT26 [17] = experiment: Anticancer activity against mouse CT26 cells xenografted in C57BL/6 mouse assessed as decrease in […] expression at 20 mg/kg, ip administered for 14 days by hematoxylin staining based immunohistochemical analysis; conditions: time 14.0 day
CT26 [18] = experiment: Anticancer activity against mouse CT26 cells xenografted in C57BL/6 mouse assessed as decrease in c-myc expression at 20 mg/kg, ip administered for 14 days by hematoxylin staining based immunohistochemical analysis; conditions: time 14.0 day
CT26 [19] = experiment: Anticancer activity against mouse CT26 cells xenografted in C57BL/6 mouse assessed as upregulation in HEXIM1 expression at 20 mg/kg, ip administered for 14 days by hematoxylin staining based immunohistochemical analysis; conditions: time 14.0 day

Row | Compound | IC50 [1] [nM] | Activity (BXPC-3) [%] | Activity (MIA PaCa-2) [%] | Activity (HCT-116 [2]) [%] | IC50 (HCT-116 [3]) [nM] | also measured
1 | Cc1noc(C)c1-c1ccc2c(c1)C(c1ccccc1)N(CCCCCCN1C(=O)N(C)c3ccc(-c4c(C)noc4C)cc3C1c1ccccc1)C(=O)N2C (stereo not drawn) | 42 | 44 | 70.9 | 59.7 | 1100 | 
2 | Cc1sc2c(c1C)C(c1ccc(Cl)cc1)=N[C@@H](CC(=O)OC(C)(C)C)c1nnc(C)n1-2 |  | 9.1 | 56.2 | 23.2 | 4210 | 
3 | Cc1noc(C)c1-c1ccc2c(c1)C(c1ccccc1)N(CCCCCN1C(=O)N(C)c3ccc(-c4c(C)noc4C)cc3C1c1ccccc1)C(=O)N2C (stereo not drawn) | 56 | 27.9 | 71.3 | 52 |  | 
4 | CCS(=O)(=O)Nc1ccc(Oc2ccc(F)cc2F)c(-c2cn(C)c(=O)c3[nH]ccc23)c1 [MIVEBRESIB] | 2.5 | 36.8 | 64.3 | 69.5 | 550 | 
5 | Cc1noc(C)c1-c1ccc2c(c1)C(c1ccccc1)N(Cc1cn(CCOCCOCCn3cc(CN4C(=O)Nc5ccc(-c6c(C)noc6C)cc5C4c4ccccc4)nn3)nn1)C(=O)N2 (stereo not drawn) | < 2.1 | 21.8 | 63.2 | 60.5 |  | 
6 | Cc1noc(C)c1-c1ccc2c(c1)C(c1ccccc1)N(Cc1cn(CCOCCn3cc(CN4C(=O)N(C)c5ccc(-c6c(C)noc6C)cc5C4c4ccccc4)nn3)nn1)C(=O)N2C (stereo not drawn) | 4.2 | 23.2 | 64 | 49.6 |  | 
7 | Cc1noc(C)c1-c1ccc2c(c1)C(c1ccccc1)N(CCCCN1C(=O)N(C)c3ccc(-c4c(C)noc4C)cc3C1c1ccccc1)C(=O)N2C (stereo not drawn) | 13 | 46.4 | 68.2 | 59.3 |  | 
8 | Cc1noc(C)c1-c1ccc2c(c1)C(c1ccccc1)N(CCOCCOCCOCCN1C(=O)N(C)c3ccc(-c4c(C)noc4C)cc3C1c1ccccc1)C(=O)N2C (stereo not drawn) | 19 | 42.1 | 73.4 | 35.3 |  | 
9 | Cc1noc(C)c1-c1ccc2c(c1)C(c1ccccc1)N(Cc1cn(CCn3cc(CN4C(=O)Nc5ccc(-c6c(C)noc6C)cc5C4c4ccccc4)nn3)nn1)C(=O)N2 (stereo not drawn) | < 2.1 | 53 | 62.2 | 60.3 |  | 
10 | Cc1noc(C)c1-c1ccc2c(c1)C(c1ccccc1)N(CCCCCCCCCCN1C(=O)N(C)c3ccc(-c4c(C)noc4C)cc3C1c1ccccc1)C(=O)N2C (stereo not drawn) |  | 45.2 | 65.2 | 48.8 |  | 
11 | Cc1noc(C)c1-c1ccc2c(c1)C(c1ccccc1)N(Cc1cn(CCOCCOCCOCCn3cc(CN4C(=O)Nc5ccc(-c6c(C)noc6C)cc5C4c4ccccc4)nn3)nn1)C(=O)N2 (stereo not drawn) | < 2.1 | 42.2 | 66.4 | 60.4 |  | 
12 | Cc1noc(C)c1-c1ccc2c(c1)C(c1ccccc1)N(Cc1cn(CCCCCCn3cc(CN4C(=O)Nc5ccc(-c6c(C)noc6C)cc5C4c4ccccc4)nn3)nn1)C(=O)N2 (stereo not drawn) | < 2.1 | 37.1 | 57.2 | 60.1 |  | 
13 | Cc1noc(C)c1-c1ccc2c(c1)C(c1ccccc1)N(CCOCCOCCN1C(=O)N(C)c3ccc(-c4c(C)noc4C)cc3C1c1ccccc1)C(=O)N2C (stereo not drawn) | 31 | 7.1 | 67.3 | 43.4 |  | 
14 | Cc1noc(C)c1-c1ccc2c(c1)C(c1ccccc1)N(Cc1cn(CCOCCOCCOCCn3cc(CN4C(=O)N(C)c5ccc(-c6c(C)noc6C)cc5C4c4ccccc4)nn3)nn1)C(=O)N2C (stereo not drawn) | 7.7 | 61.3 | 68.4 | 83.6 | 162 | Activity (HCT-116 [4]): Active; inhibition (HCT-116 [5]): Dose-dependent effect; Activity (HCT-116 [6]): Active; Activity (HCT-116 [7]): Active; Activity (HCT-116 [8]): Active; Activity (HCT-116 [9]): Active; Activity (HCT-116 [10]): Active; inhibition in vivo at 10 mg/kg (CT26 [11]): 33.8%; inhibition in vivo at 13.6 mg/kg (CT26 [12]): 11.5%; Activity (CT26 [13]): Active; inhibition in vivo at 5 mg/kg (CT26 [14]): 68%; Activity [15]: Non-Toxic; inhibition in vivo at 20 mg/kg (CT26 [16]): 56.1%; Activity (CT26 [17]): Active; Activity (CT26 [18]): Active; Activity (CT26 [19]): Active
15 | Cc1noc(C)c1-c1ccc2c(c1)C(c1ccccc1)NC(=O)N2C (stereo not drawn) | 32 | 11.2 | 59.1 | 14 | 3340 | Activity (HCT-116 [4]): Active; inhibition (HCT-116 [5]): Active; Activity (HCT-116 [6]): Active; Activity (HCT-116 [7]): Active; inhibition in vivo at 20 mg/kg (CT26 [16]): 11.5%
16 | Cc1noc(C)c1-c1ccc2c(c1)C(c1ccccc1)N(Cc1cn(CCOCCn3cc(CN4C(=O)Nc5ccc(-c6c(C)noc6C)cc5C4c4ccccc4)nn3)nn1)C(=O)N2 (stereo not drawn) | < 2.1 | 52.1 | 54.4 | 55.6 |  | 
